A short description of this series: Toxicity liver stage against HepG2, at 10uM. Particulars: human, HepG2-A16-CD81EGFP cells; read-out: INHIBITION
Type of series: cell-based. Also noted: test concentration 10 uM, cell line HepG2-A16-CD81EGFP. A digest of the protocol:
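Uninfected HepG2-A16-CD81EGFP cells, 3 × 10^3 per well, 1536-well, plated on prespotted compound at 10 μM final, parasite-free screening media added to match infected plates; puromycin 10 μM positive, DMSO 0.5% negative; run in parallel with 48 h PbLuc assay at 37 °C, 5% CO2; viability by CellTiter-Glo luminescence, normalized to controls.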

38 compounds from ChEMBL document CHEMBL4513216, “Probing the Open Global Health Chemical Diversity Library for Multistage-Active Starting Points for Next-Generation Antimalarials” (ACS Infect Dis, 2020) can be followed below.

As for `CNC(=O)CN(C)C(=O)c1cc(Cl)c(I)cc1OC`, the cytotoxicity at 10 µM turned out to be 13.8%.

As for `Cn1ccc2c(C(=O)N3CCCC(c4nnc[nH]4)C3)cccc21` (stereo not drawn), the cytotoxicity at 10 µM is 1.92%.

Regarding `Cc1ccc(C(=O)N2CC[C@H]3[C@H]2CCN3CC2CCOCC2)cc1F`, the cytotoxicity at 10 µM was -83.3%.

With `O=S(=O)(N1CCCC1)N1C[C@@H](c2cccc(F)c2)[C@@H]2NCCCCC[C@H]21`, the cytotoxicity at 10 µM is -25%.

Consider `CCC(CO)NCc1ccc(-c2ccc(F)c(Cl)c2)o1` (stereo not drawn), for which the cytotoxicity at 10 µM was 5.24%.

On to `Cc1nccn1CC(=O)N1CC(Cc2nccc3ccn(C)c23)C1`, for which the cytotoxicity at 10 µM was -23.4%.

Turning to `CC(C)N(C)Cc1cncc2c1CCN(Cc1cccs1)C2`, the cytotoxicity at 10 µM was -112%.

With `CCn1c(CN(C)C)nnc1C1CCN(Cc2ccc(C)s2)CC1`, the cytotoxicity at 10 µM is 7.01%.

Turning to `COc1ccc(NC(=O)N(CC2CCOC2)C2CC2)cn1` (stereo not drawn), the cytotoxicity at 10 µM was -6.95%.

With `Cc1cnc(N2C[C@@H]3[C@@H](C(=O)NCC(C)C)CCS(=O)(=O)[C@@H]3C2)nc1`, the cytotoxicity at 10 µM was -155%.

As for `Cn1nccc1-c1cccc(CC2CCN(S(C)(=O)=O)C2)n1` (stereo not drawn), the cytotoxicity at 10 µM amounted to 4.54%.

Regarding `Cc1nnc(NC(=O)CN2CCc3c(nc(C(C)C)n3C)C2)s1`, the cytotoxicity at 10 µM is -1.94%.

As for `Cc1nc(N2CCCC2C(=O)NC(C)(C)CO)nc2ccccc12` (stereo not drawn), the cytotoxicity at 10 µM came to 0.215%.

With `Cn1ccc(C(=O)NCc2ccc(N3CCCCCC3)nc2)cc1=O`, the cytotoxicity at 10 µM was -3.18%.

With `CCC(C)N(Cc1ccncc1)Cc1cccc(Cn2cccn2)c1` (stereo not drawn), the cytotoxicity at 10 µM is -45.1%.

For `Cn1c(CC2CCS(=O)(=O)C2)nnc1SCCOc1cccc(Cl)c1` (stereo not drawn), the cytotoxicity at 10 µM came out at 14.4%.

For `NCC1[C@H]2CN(Cc3ccccc3)C[C@@H]12` (stereo partly drawn), the cytotoxicity at 10 µM came to 4.78%.

Take `O=C(COC1CCCCC1)NS(=O)(=O)c1ccc2c(c1)OCCCO2`: the cytotoxicity at 10 µM was found to be 3.85%.

With `Cn1cc(CN2CCC3(CC2)CN(C(=O)c2cnccn2)CCO3)cn1`, the cytotoxicity at 10 µM is -5.49%.

For `COCCN1C[C@H]2[C@@H](C1)N(C(=O)c1cccc(OC)c1)CC[C@H]2OC`, the cytotoxicity at 10 µM was 3.56%.

For the compound `c1ccc2c3c([nH]c2c1)C(c1nn[nH]n1)CCC3` (stereo not drawn), the cytotoxicity at 10 µM was -7.23%.

With `Cc1nc(C(=O)N2CCCC(c3cc(C(F)(F)F)[nH]n3)C2)c[nH]1` (stereo not drawn), the cytotoxicity at 10 µM was -0.945%.

With `CSCCC(C)(O)CNS(=O)(=O)Cc1cccc(C)c1` (stereo not drawn), the cytotoxicity at 10 µM was determined as 1.09%.

With `CC(C)Oc1cccc(CN2CCC(c3n[nH]c4ncccc34)CC2)c1`, the cytotoxicity at 10 µM was -6.15%.

Take `CN1CCN(Cc2ccc(-c3ccc4[nH]ccc4c3)nc2)CC1`: the cytotoxicity at 10 µM was -9.17%.

Regarding `COc1ncccc1CN1C[C@H](C(=O)N2CCCO2)[C@@H]2CCO[C@@H]2C1`, the cytotoxicity at 10 µM turned out to be 11.2%.

Consider `CN(CC(=O)NC1(C)CCS(=O)(=O)C1)Cc1ccc(Br)cc1` (stereo not drawn), for which the cytotoxicity at 10 µM is -1.4%.

For `Cc1ccc(NC2CCN(C(=O)c3cccc4[nH]ncc34)CC2)nn1`, the cytotoxicity at 10 µM is -13.7%.

As for `CCCc1cc(NC(=O)c2ccc(Cl)c(N3CCNC3=O)c2)n[nH]1`, the cytotoxicity at 10 µM was -4.55%.

`CC(Oc1ccccc1C(F)(F)F)C(=O)NS(=O)(=O)C(C)C` (stereo not drawn): the cytotoxicity at 10 µM is -7.19%.

Take `CC(C)CC1SCC(=O)Nc2c1cnn2-c1ccccc1F` (stereo not drawn): the cytotoxicity at 10 µM is -8.62%.

For `CCc1ccccc1OCCN1CC[C@@]2(O)CCNC[C@H]2C1`, the cytotoxicity at 10 µM was -160%.

`Cc1ccccc1OCC(O)CN1CCC(Cn2cccn2)CC1` (stereo not drawn): the cytotoxicity at 10 µM is -0.972%.

As to `CCS(=O)(=O)N1C[C@@H]2C[C@H](C(=O)N(C)C)[C@H](C1)O2`, the cytotoxicity at 10 µM was 5.58%.

Regarding `CN1CCC(N(Cc2ccncc2)C(=O)COCC2CCCCO2)CC1` (stereo not drawn), the cytotoxicity at 10 µM was -150%.

Turning to `O=C1CC(c2ccc(F)c(F)c2)c2snc(C(=O)O)c2N1` (stereo not drawn), the cytotoxicity at 10 µM worked out at 6.95%.

As for `CSc1ccccc1C(=O)C1CCCN(Cc2cc(C(C)C)[nH]n2)C1` (stereo not drawn), the cytotoxicity at 10 µM is -4.01%.

As to `CCC(CO)N(C/C(C)=C/c1ccco1)Cc1ccccn1` (stereo not drawn), the cytotoxicity at 10 µM was -2.46%.
